Measured values collected from several papers.
Protocols differ between the studies behind these lines.
OPRD1: Delta-type opioid receptor (OPRD1, Homo sapiens, UniProt P41143)
PLG trypsin-like site: Plasminogen, trypsin-like site (PLG, Homo sapiens, UniProt P00747)
CA2: Carbonic anhydrase 2 (CA2, Homo sapiens, UniProt P00918)

SMILES	target	assay	setting	endpoint	value
CCC[C@H](CNC)NC[C@@H](CCC)NCC1CCCCCC1	OPRD1	cell-free assay	–	IC50	> 10 µM
CC(C)(C)[C@H](NC(=O)[C@H](CCCNC(=N)N)NC(=O)Cc1ccc(CNC(=N)N)cc1)C(=O)N[C@@H](CCONC(=N)N)C(=O)NCc1ccc(C(=N)N)cc1	PLG trypsin-like site	enzyme activity, inhibitor	pH 8	Ki	3.1 µM
On1ccc2ccccc2c1=S	CA2	enzyme activity, inhibitor, absorbance	pH 8	Ki	15 µM
O=C(CCCOc1cccc(Br)c1)N[C@H]1C[C@@H]2C[C@@H]2C1=O (relative stereo)	Transcriptional activator protein LasR (lasR, Pseudomonas aeruginosa, UniProt P25084, A127W)	reporter gene, agonist	–	EC50	0.2 µM
Cc1cc(O)cc(C)c1C[C@H](N)C(=O)N[C@H](C)C(=O)NCC(=O)N[C@@H](Cc1ccc(Cl)cc1)C(=O)N(C)CCC[C@@]1(c2ccc(F)cc2)OCc2cc(C#N)ccc21	Alpha-2A adrenergic receptor (ADRA2A, Homo sapiens, UniProt P08913)	ligand displacement, radioligand	–	Ki	4.7 µM
CS(=O)(=O)c1cccc(OCCCC(=O)N[C@H]2C[C@@H]3C[C@@H]3C2=O)c1 (relative stereo)	Transcriptional activator protein LasR (lasR, Pseudomonas aeruginosa, UniProt P25084, A127W/Y93F)	reporter gene, agonist	–	EC50	0.35 µM
Cc1cn([C@@H]2CC[C@H](OC(C(=O)O)C(=O)O)C2)c(=O)[nH]c1=O	Gag-Pol polyprotein, reverse transcriptase (gag-pol, Human immunodeficiency virus 1, UniProt P03366)	enzyme activity, inhibitor, radiometric	–	IC50	20 µM
COc1cc(C(=O)N2CC[C@@H](O)[C@@H](N)C2)cc2nc(-c3cc4ccccc4n3CC3CC3)n(C)c12	5-hydroxytryptamine receptor 3A (HTR3A, Homo sapiens, UniProt P46098)	calcium signal, agonist	–	EC50	50.1 µM
CCC(C)[C@@H](CNC)N1CCN(CCCC2CCCCC2)[C@H](C(C)C)C1 (some centres unmarked)	OPRD1	cell-free assay	–	IC50	> 10 µM
O=c1c(O)c(-c2ccc(O[C@@H]3O[C@H](CO)[C@@H](O)[C@H](O)[C@H]3O)c(O)c2)oc2cc(O)cc(O)c12	CA2	enzyme activity, inhibitor, absorbance	–	Ki	0.0222 µM
CCCC[C@H](CNCc1ccccc1)N1CCN(CC2CCCCCC2)[C@H](Cc2ccc(O)cc2)C1	OPRD1	cell-free assay	–	IC50	> 10 µM
CC(C)(C)[C@H](NC(=O)[C@H](CCONC(=N)N)NC(=O)Cc1ccc(CN)cc1)C(=O)N[C@@H](CCONC(=N)N)C(=O)NCc1ccc(C(=N)N)cc1	PLG trypsin-like site	enzyme activity, inhibitor	pH 8	Ki	19 µM
CC[C@H](C)[C@H](NC(=O)[C@H](Cc1ccccc1)NC(=O)[C@H](CC(=O)O)NC(=O)[C@H](CCCNC(=N)N)NC(=O)[C@@H](NC(=O)[C@H](C)NC(=O)[C@H](CC(C)C)NC(=O)[C@H](CC(N)=O)NC(=O)[C@H](CC(=O)O)NC(=O)[C@H](CC(C)C)NC(=O)[C@@H](NC(=O)[C@@H](NC(=O)[C@H](CO)NC(=O)[C@H](CCSC)NC(=O)[C@H](CCC(=O)O)NC(=O)[C@H](CC(=O)O)NC(=O)[C@H](CO)NC(=O)[C@H](Cc1ccccc1)NC(=O)[C@H](CO)NC(=O)CNC(=O)[C@H](CC(=O)O)NC(=O)[C@H](C)NC(=O)[C@@H](N)Cc1c[nH]cn1)[C@@H](C)O)[C@@H](C)CC)[C@@H](C)O)C(=O)N[C@@H](CC(N)=O)C(=O)N[C@@H](Cc1c[nH]c2ccccc12)C(=O)N[C@@H](CC(C)C)C(=O)N[C@H](C(=O)N[C@@H](CCC(N)=O)C(=O)N[C@H](C(=O)N[C@@H](CCCCN)C(=O)N[C@H](C(=O)N[C@H](C(=O)N[C@@H](CC(=O)O)C(=O)O)[C@@H](C)O)[C@@H](C)CC)[C@@H](C)O)[C@@H](C)CC	Gastric inhibitory polypeptide receptor (GIPR, Homo sapiens, UniProt P48546)	reporter gene, agonist, luciferase	–	EC50	> 1 µM
Cc1ccnc(S)c1	CA2	enzyme activity, inhibitor, absorbance	pH 8	Ki	7000 µM
CCC(C)[C@@H](CNC)N1CCN(CCC23CC4CC(CC(C4)C2)C3)[C@H](C(C)C)C1 (some centres unmarked)	OPRD1	cell-free assay	–	IC50	> 10 µM
CC(C)(C)[C@H](NC(=O)[C@H](CCCNC(=N)N)NC(=O)Cc1ccc(CN)cc1)C(=O)N[C@@H](CCONC(=N)N)C(=O)NCc1ccc(C(=N)N)cc1	PLG trypsin-like site	enzyme activity, inhibitor	pH 8	Ki	3.3 µM
CC(=O)Nc1ccc(O)cc1	NAD(P)H dehydrogenase [quinone] 1 (NQO1, Homo sapiens, UniProt P15559)	enzyme activity, inhibitor, absorbance	–	Ki	> 1000 µM
